Test results from ChEMBL document CHEMBL4004830 (J Med Chem, 2017).
The source made the active and inactive calls. The rule behind the calls is not given here.

Columns and labels:
[1] = biological target: Cyclin-dependent kinase 1/cyclin B1 (Homo sapiens, UniProt P06493); test: (§1) Inhibition of CDK1/cyclin B (unknown origin) in presence of [gamma-33P]-ATP […]; format: protein-complex assay; settings: read-out: Ki(app)
CDK2/Cyclin A2 = CDK2/Cyclin A2 (Homo sapiens, UniProt P24941); test: (§2) Inhibition of CDK2/cyclin A (unknown origin) in presence of [gamma-33P]-ATP […]; format: protein-complex assay; settings: read-out: Ki(app)
MDA-MB-453 = test: Growth inhibition of human MDA-MB-453 cells after 72 hrs by MTT assay; format: functional; settings: MDA-MB-453, 72 h
Method in brief: (§3)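 72 h antiproliferation assay, resazurin read-out for MV4-11 and MTT read-out for MDA-MB-453; values from at least two replicates.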

CDK6/cyclin D3 = CDK6/cyclin D3 (Homo sapiens, UniProt Q00534); test: Inhibition of CDK6/cyclin D3 (unknown origin) in presence of [gamma-33P]-ATP […]; format: protein-complex assay; settings: read-out: Ki(app)
CDK6/cyclin D3, sequence (P30281 whole entry): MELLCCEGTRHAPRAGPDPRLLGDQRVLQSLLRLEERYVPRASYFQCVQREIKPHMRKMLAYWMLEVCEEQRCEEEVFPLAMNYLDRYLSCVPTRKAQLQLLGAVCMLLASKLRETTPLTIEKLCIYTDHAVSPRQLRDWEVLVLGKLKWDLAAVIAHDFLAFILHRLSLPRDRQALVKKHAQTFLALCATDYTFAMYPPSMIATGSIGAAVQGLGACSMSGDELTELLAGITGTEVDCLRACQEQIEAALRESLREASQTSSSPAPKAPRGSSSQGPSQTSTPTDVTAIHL
CDK6/cyclin D3, sequence (Q00534 whole entry): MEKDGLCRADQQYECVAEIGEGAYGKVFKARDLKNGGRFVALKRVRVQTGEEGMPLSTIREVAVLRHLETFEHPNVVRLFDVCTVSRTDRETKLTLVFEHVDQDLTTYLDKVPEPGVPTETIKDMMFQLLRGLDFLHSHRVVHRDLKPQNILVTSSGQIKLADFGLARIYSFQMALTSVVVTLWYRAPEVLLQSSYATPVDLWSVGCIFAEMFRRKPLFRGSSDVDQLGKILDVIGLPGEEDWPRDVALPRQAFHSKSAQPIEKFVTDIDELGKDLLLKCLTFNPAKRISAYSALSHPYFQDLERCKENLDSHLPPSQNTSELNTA

[2] = biological target: Cyclin-dependent kinase 7/ cyclin H (Homo sapiens, UniProt P50613); test: (§4) Inhibition of CDK7/cyclin H (unknown origin) in presence of [gamma-33P]-ATP […]; format: protein-complex assay; settings: read-out: Ki(app)
Cyclin-dependent kinase 7/ cyclin H, sequence (P51946 whole entry): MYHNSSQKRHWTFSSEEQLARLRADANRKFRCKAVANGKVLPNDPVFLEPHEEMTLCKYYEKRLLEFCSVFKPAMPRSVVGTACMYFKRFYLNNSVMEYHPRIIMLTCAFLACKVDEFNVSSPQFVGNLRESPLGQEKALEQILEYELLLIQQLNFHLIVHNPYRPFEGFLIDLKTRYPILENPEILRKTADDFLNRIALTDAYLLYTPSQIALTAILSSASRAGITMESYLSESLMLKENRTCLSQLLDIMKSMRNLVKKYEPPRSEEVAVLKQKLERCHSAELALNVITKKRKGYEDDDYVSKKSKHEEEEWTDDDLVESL
Cyclin-dependent kinase 7/ cyclin H, sequence (P50613 whole entry): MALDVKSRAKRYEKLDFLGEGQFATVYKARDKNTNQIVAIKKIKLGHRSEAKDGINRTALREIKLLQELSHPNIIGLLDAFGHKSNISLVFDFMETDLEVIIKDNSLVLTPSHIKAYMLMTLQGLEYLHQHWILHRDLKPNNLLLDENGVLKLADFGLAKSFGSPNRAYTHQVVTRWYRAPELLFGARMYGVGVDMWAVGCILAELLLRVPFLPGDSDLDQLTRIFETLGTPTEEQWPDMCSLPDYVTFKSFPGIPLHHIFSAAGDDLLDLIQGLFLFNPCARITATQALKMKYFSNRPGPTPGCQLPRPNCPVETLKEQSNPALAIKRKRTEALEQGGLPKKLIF

[3] = biological target: Cyclin-dependent kinase 4/cyclin D1 (Homo sapiens, UniProt P11802); test: Inhibition of CDK4/cyclin D1 (unknown origin) in presence of [gamma-33P]-ATP […]; format: protein-complex assay; settings: read-out: Ki(app)
Cyclin-dependent kinase 4/cyclin D1, sequence (P11802 whole entry): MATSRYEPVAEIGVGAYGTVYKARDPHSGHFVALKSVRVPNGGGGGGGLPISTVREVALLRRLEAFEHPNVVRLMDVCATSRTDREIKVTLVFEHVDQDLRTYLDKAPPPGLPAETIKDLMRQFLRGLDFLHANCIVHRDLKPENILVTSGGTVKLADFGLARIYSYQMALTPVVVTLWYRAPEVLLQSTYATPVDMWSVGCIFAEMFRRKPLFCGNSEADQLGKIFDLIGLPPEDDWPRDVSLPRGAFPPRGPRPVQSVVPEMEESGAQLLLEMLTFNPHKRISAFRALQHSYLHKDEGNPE
Cyclin-dependent kinase 4/cyclin D1, sequence (P24385 whole entry, further chain): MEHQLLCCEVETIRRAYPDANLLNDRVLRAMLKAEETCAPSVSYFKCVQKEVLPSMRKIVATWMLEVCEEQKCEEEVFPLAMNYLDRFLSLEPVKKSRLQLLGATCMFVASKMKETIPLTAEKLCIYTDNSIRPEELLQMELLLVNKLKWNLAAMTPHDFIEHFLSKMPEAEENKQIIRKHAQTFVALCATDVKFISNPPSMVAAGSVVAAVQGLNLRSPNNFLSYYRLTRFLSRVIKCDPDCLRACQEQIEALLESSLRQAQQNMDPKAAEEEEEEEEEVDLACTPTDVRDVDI

CDK9/cyclin T1 = CDK9/cyclin T1 (Homo sapiens, UniProt P50750); test: Inhibition of CDK9/cyclin T1 (unknown origin) in presence of [gamma-33P]-ATP […]; format: protein-complex assay; settings: read-out: Ki(app)
CDK9/cyclin T1, sequence (O60563 whole entry): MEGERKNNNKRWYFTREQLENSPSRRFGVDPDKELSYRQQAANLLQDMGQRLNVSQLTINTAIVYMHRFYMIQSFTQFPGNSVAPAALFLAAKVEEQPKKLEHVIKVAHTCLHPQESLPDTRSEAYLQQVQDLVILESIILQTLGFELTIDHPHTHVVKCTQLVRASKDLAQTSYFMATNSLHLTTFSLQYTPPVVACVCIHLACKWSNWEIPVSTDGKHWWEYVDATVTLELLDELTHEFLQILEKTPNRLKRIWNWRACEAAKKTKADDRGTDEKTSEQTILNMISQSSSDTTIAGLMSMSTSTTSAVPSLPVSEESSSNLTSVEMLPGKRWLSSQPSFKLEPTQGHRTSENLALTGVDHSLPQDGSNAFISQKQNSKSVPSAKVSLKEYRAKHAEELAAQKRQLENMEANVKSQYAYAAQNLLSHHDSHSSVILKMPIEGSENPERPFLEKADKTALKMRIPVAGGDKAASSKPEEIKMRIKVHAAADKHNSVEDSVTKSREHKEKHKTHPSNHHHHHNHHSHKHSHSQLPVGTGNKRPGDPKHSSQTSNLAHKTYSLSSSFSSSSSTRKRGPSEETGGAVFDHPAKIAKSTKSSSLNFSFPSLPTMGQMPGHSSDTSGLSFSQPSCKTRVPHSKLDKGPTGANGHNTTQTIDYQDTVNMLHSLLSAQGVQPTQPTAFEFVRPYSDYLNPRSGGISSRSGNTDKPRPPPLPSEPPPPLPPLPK
CDK9/cyclin T1, sequence (P50750 whole entry): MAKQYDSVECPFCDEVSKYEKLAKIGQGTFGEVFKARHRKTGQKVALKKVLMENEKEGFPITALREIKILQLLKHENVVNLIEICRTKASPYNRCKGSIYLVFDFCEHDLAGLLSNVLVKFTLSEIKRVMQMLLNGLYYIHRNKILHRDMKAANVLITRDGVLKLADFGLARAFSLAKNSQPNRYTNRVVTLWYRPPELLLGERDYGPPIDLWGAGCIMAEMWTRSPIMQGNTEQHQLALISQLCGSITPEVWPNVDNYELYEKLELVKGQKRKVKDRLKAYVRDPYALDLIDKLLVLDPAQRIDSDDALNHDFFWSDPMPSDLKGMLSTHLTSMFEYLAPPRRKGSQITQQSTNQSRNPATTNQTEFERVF

MV4-11 = test: Growth inhibition of human MV4-11 cells after 72 hrs by resazurin assay; format: functional; settings: MV4-11, 72 h; method in brief: as §3
[4] = biological target: Cyclin-dependent kinase 1/cyclin B1 (Homo sapiens) (UniProt P06493+P14635); test: as §1; format: protein-complex assay
Cyclin-dependent kinase 1/cyclin B1 (Homo sapiens), sequence (P06493 whole entry, looked up): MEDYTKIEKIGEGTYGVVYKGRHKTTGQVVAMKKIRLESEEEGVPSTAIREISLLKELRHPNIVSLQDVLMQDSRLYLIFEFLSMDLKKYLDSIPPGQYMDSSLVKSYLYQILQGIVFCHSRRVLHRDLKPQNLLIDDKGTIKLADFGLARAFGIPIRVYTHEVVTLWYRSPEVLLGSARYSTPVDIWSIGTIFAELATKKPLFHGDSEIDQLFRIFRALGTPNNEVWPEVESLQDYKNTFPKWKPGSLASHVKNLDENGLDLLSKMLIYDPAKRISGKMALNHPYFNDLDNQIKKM
Cyclin-dependent kinase 1/cyclin B1 (Homo sapiens), sequence (P14635 whole entry, looked up): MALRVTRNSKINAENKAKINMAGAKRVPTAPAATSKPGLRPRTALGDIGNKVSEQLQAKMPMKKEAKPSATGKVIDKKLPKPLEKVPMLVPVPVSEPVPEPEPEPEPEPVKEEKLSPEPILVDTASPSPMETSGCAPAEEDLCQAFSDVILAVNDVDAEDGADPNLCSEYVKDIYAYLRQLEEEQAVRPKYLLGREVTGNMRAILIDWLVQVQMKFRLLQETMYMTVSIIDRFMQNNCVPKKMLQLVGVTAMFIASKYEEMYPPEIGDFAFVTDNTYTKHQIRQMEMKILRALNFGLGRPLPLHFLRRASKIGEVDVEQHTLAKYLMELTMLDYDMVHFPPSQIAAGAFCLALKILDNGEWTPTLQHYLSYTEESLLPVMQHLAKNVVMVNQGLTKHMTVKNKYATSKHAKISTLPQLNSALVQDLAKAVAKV

[5] = biological target: CDK2/Cyclin A2 (Homo sapiens) (UniProt P24941+P20248); test: as §2; format: protein-complex assay
[6] = biological target: Cyclin-dependent kinase 7/ cyclin H (Homo sapiens) (UniProt P51946+P50613); test: as §4; format: protein-complex assay
[7] = biological target: Death-associated protein kinase 1 (Homo sapiens) (UniProt P53355); test: Inhibition of recombinant human N-terminal GST-tagged DAPK1 (1 to 296 amino acid residues) expressed in baculovirus infected Sf21 cells assessed as residual activity at 10 uM; values are per cent of control
[8] = biological target: MAP kinase-interacting serine/threonine-protein kinase 2 (Homo sapiens) (UniProt Q9HBH9); test: Inhibition of recombinant full-length human N-terminal His6-tagged Mnk2 expressed in baculovirus infected Sf21 insect cells assessed as residual activity at 10 uM; values are per cent of control
[9] = biological target: Dual specificity tyrosine-phosphorylation-regulated kinase 1B (Homo sapiens) (UniProt Q9Y463); test: Inhibition of DYRK1B (unknown origin) assessed as residual activity at 10 uM; values are per cent of control
[10] = biological target: Serine/threonine-protein kinase pim-1 (Homo sapiens) (UniProt P11309); test: Inhibition of recombinant full-length human N-terminal GST-tagged Pim-1 expressed in Escherichia coli assessed as residual activity at 10 uM; values are per cent of control
[11] = biological target: Fibroblast growth factor receptor 1 (Homo sapiens) (UniProt P11362); test: Inhibition of recombinant human N-terminal GST-tagged FGFR1 (456 to 765 amino acid residues) expressed in baculovirus infected Sf21 insect cells assessed as residual activity at 10 uM; values are per cent of control
Fibroblast growth factor receptor 1 (Homo sapiens), sequence (P11362 22-822 limits assumed): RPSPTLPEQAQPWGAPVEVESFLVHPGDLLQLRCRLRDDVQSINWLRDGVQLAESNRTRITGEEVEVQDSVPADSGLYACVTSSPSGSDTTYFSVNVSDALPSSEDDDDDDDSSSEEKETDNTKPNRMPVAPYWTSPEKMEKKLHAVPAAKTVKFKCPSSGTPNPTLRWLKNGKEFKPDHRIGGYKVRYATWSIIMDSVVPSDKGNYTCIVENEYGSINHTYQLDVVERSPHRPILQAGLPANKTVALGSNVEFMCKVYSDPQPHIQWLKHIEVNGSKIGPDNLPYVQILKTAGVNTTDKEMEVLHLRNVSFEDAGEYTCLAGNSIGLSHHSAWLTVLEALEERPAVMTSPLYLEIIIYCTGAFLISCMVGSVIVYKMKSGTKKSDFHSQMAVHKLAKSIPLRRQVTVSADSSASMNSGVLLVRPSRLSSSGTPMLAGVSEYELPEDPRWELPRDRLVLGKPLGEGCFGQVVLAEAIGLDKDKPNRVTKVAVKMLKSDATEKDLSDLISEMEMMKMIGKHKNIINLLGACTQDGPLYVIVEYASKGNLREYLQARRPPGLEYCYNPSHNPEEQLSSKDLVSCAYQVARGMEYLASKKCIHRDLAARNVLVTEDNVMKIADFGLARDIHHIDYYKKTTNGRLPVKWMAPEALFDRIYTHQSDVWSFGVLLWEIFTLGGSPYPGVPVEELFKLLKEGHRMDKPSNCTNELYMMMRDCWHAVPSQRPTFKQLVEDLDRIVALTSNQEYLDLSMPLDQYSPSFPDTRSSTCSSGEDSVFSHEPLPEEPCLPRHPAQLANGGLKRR

[12] = biological target: Homeodomain-interacting protein kinase 2 (Homo sapiens) (UniProt Q9H2X6); test: Inhibition of recombinant human N-terminal His6-tagged HIPK2 (165 to 564 amino acid residues) expressed in baculovirus infected Sf21 insect cells assessed as residual activity at 10 uM; values are per cent of control
[13] = biological target: Receptor-type tyrosine-protein kinase FLT3 (Homo sapiens) (UniProt P36888); test: Inhibition of recombinant human N-terminal GST-tagged Flt3 (564 to end amino acid residues) expressed in baculovirus infected Sf21 insect cells assessed as residual activity at 10 uM; values are per cent of control
Homo sapiens = organism: Homo sapiens; test: Inhibition of SGK (unknown origin) assessed as residual activity at 10 uM; values are per cent of control
[14] = biological target: Dual specificity tyrosine-phosphorylation-regulated kinase 1A (Rattus norvegicus) (UniProt Q63470); test: Inhibition of recombinant rat N-terminal GST-tagged DYRK1A (1 to 499 amino acid residues) expressed in Escherichia coli assessed as residual activity at 10 uM; values are per cent of control
[15] = biological target: Vascular endothelial growth factor receptor 3 (Homo sapiens) (UniProt P35916); test: Inhibition of recombinant human N-terminal GST-tagged Flt4 (800 to end amino acid residues) expressed in baculovirus infected Sf21 insect cells assessed as residual activity at 10 uM; values are per cent of control

Cyclin-dependent kinase 1/cyclin B1, sequence (P06493 whole entry): as the sequence (P06493 whole entry, looked up) above
Cyclin-dependent kinase 1/cyclin B1, sequence (P14635 whole entry, further chain): as the sequence (P14635 whole entry, looked up) above

Compound	Ki [1] [µM]	GI50 (MDA-MB-453) [µM]	Ki [2] [µM]	Ki (CDK9/cyclin T1) [µM]	GI50 (MV4-11) [µM]	other results
Cc1nc(N(C2CCCC2)C2CCCC2)sc1-c1ccnc(Nc2ccc(N3CCNCC3)cn2)n1	> 5	0.373	> 5	> 5	0.714	Ki (CDK2/Cyclin A2): > 5 µM; Ki (CDK6/cyclin D3): 0.539 µM; Ki [3]: 0.071 µM
FC(F)(F)c1nc(NC2CCCC2)sc1-c1ccnc(Nc2ccc(N3CCNCC3)cn2)n1	–	0.081	0.194	–	0.002	–
CCN1CCN(Cc2ccc(Nc3nccc(-c4sc(NC5CCCC5)nc4C)n3)nc2)CC1	> 5	0.069	0.211	–	0.019	–
CC(=O)N1CCN(c2ccc(Nc3nccc(-c4sc(NC5CCCC5)nc4C)n3)nc2)CC1	–	0.591	3.45	–	0.024	–
CCN1CCN(c2ccc(Nc3ncc(F)c(-c4sc(NC5CCCC5)nc4C)n3)nc2)CC1	–	0.066	0.685	> 5	0.013	Ki(app) [4]: inactive
CN1CCN(c2ccc(Nc3nccc(-c4sc(NC5CCCC5)nc4C(F)(F)F)n3)nc2)CC1	–	0.42	0.189	–	0.001	–
CC(=O)N1CCN(c2ccc(Nc3ncc(F)c(-c4sc(NC5CCCC5)nc4C)n3)nc2)CC1	> 5	8.11	> 5	–	0.015	–
Cc1nc(Nc2ccccc2)sc1-c1ccnc(Nc2ccc(N3CCN(C)CC3)cn2)n1	–	0.494	–	> 5	0.508	Ki(app) [4]: inactive; Ki(app) [5]: inactive; Ki(app) [6]: inactive
O=CN1CCN(c2ccc(Nc3nccc(-c4sc(NC5CCCC5)nc4C(F)(F)F)n3)nc2)CC1	–	0.336	1.9	> 5	0.004	–
Cc1nc(NC(C)C)sc1-c1ccnc(Nc2ccc(N3CCN(C)CC3)cn2)n1	–	0.618	0.76	–	0.075	–
Cc1nc(NC2CCCC2)sc1-c1ccnc(Nc2ccc(N3CCN(S(C)(=O)=O)CC3)cn2)n1	1.1	0.215	2.64	1.32	0.176	Ki (CDK2/Cyclin A2): 0.077 µM; Ki (CDK6/cyclin D3): 0.055 µM; Ki [3]: 0.007 µM
Cc1nc(NC(C)C)sc1-c1ccnc(Nc2ccc(N3CCOCC3)cn2)n1	> 5	0.115	> 5	> 5	0.032	–
Cc1nc(NC2CCCC2)sc1-c1ccnc(Nc2ccccn2)n1	–	4.38	–	> 5	0.3	–
CCN1CCN(Cc2ccc(Nc3ncc(F)c(-c4sc(NC5CCCC5)nc4C)n3)nc2)CC1 [ULECACICLIB]	–	0.622	0.63	–	0.01	Ki(app) [4]: inactive
CCN1CCN(c2ccc(Nc3nccc(-c4sc(NC5CCCC5)nc4C)n3)nc2)CC1	–	0.287	0.78	–	0.009	–
Cc1nc(NC2CCCC2)sc1-c1nc(Nc2ccc(N3CCOCC3)cn2)ncc1F	4.35	1.44	> 5	> 5	0.29	–
CC(=O)N1CCN(c2ccc(Nc3nccc(-c4sc(NC5CCCC5)nc4C(F)(F)F)n3)nc2)CC1	–	0.077	2.61	> 5	0.012	–

Compound	Ki [1] [µM]	GI50 (MDA-MB-453) [µM]	Ki [2] [µM]	Ki (CDK9/cyclin T1) [µM]	GI50 (MV4-11) [µM]	other results
Cc1nc(NC2CCCC2)sc1-c1ccnc(Nc2ccc(N3CCCNCC3)cn2)n1	–	0.102	0.282	–	0.029	–
Cc1nc(NC2CCCC2)sc1-c1nc(Nc2ccc(N3CCN(C)CC3)cn2)ncc1F	2.33	0.202	2.02	0.505	0.073	residual activity [7]: < 10%; residual activity [8]: < 10%; residual activity [9]: < 10%; residual activity [10]: < 10%; residual activity [11]: < 10%; residual activity [12]: < 10%; residual activity [13]: < 10%; Ki (CDK2/Cyclin A2): 0.103 µM; residual activity (Homo sapiens): < 10%; Ki (CDK6/cyclin D3): 0.003 µM; Ki [3]: 0.001 µM; residual activity [14]: < 10%; residual activity [15]: < 10%
CC(=O)N1CCN(c2ccc(Nc3nccc(-c4sc(NC(C)C)nc4C)n3)nc2)CC1	–	0.344	4.39	–	2.07	–
Cc1nc(NC2CCCC2)sc1-c1ccnc(Nc2ccc(N3CCCCC3)cn2)n1	–	7.04	–	> 5	0.191	Ki(app) [4]: inactive; Ki (CDK2/Cyclin A2): > 5 µM; Ki(app) [6]: inactive
Cc1nc(NC2CCCC2)sc1-c1nc(Nc2ccc(N3CCCNCC3)cn2)ncc1F	> 5	0.083	0.815	–	0.029	–
Cc1nc(NC2CCCC2)sc1-c1ccnc(Nc2ccc(N3CCN(C)CC3)cn2)n1	–	0.13	0.865	–	0.009	–
Cc1nc(NC(C)C)sc1-c1ccnc(Nc2ccc(N3CCCNCC3)cn2)n1	> 5	0.938	1.16	–	0.255	–
Cc1nc(NC2CCCC2)sc1-c1nc(Nc2ccc(N3CCN(S(C)(=O)=O)CC3)cn2)ncc1F	–	2.81	–	> 5	2.63	Ki(app) [4]: inactive; Ki(app) [6]: inactive
Cc1nc(Nc2ccccc2)sc1-c1ccnc(Nc2ccc(N3CCNCC3)cn2)n1	–	0.279	1.66	–	0.056	Ki (CDK2/Cyclin A2): > 5 µM
Cc1nc(N(C)C2CCCC2)sc1-c1ccnc(Nc2ccc(N3CCNCC3)cn2)n1	–	0.402	3.2	–	0.285	–
Cc1nc(NC2CCCC2)sc1-c1ccnc(Nc2ccc(N3CCC(N)CC3)cn2)n1	–	0.055	1.19	–	0.013	–
Cc1nc(NC(C)C)sc1-c1ccnc(Nc2ccc(N3CCNCC3)cn2)n1	–	0.031	0.775	–	0.093	–
FC(F)(F)c1nc(NC2CCCC2)sc1-c1ccnc(Nc2ccc(N3CCOCC3)cn2)n1	–	0.415	–	> 5	0.069	Ki(app) [4]: inactive; Ki(app) [6]: inactive
Cc1nc(NC2CCCC2)sc1-c1nc(Nc2ccc(N3CCNCC3)cn2)ncc1F	–	0.78	0.79	–	0.053	–
Cc1nc(N(C)C2CCCC2)sc1-c1ccnc(Nc2ccc(N3CCN(C)CC3)cn2)n1	> 5	3.36	> 5	–	0.02	–
Cc1nc(N(C)c2ccccc2)sc1-c1ccnc(Nc2ccc(N3CCN(C)CC3)cn2)n1	> 5	0.15	> 5	–	0.421	–
CC(=O)N1CCN(c2ccc(Nc3nccc(-c4sc(N(C)C5CCCC5)nc4C)n3)nc2)CC1	–	6.86	–	> 5	0.328	Ki(app) [6]: inactive
